Reference: ChEMBL document CHEMBL3779805, “Orally bioavailable pyridine and pyrimidine-based Factor XIa inhibitors: Discovery of the methyl N-phenyl carbamate P2 prime group” (Bioorg Med Chem, 2016)

Columns and labels:
Coagulation factor XI = Coagulation factor XI (Homo sapiens, UniProt P03951)
Plasma = test: Anticoagulant activity in human plasma assessed as concentration required for 50% increase in activated partial thromboplastin time by automated coagulation analyzer; type: functional
In short: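 aPTT clotting assay in pooled normal human plasma on an automated coagulation analyzer with commercial reagents. EC1.5x is the inhibitor plasma concentration giving a 50% increase in clotting time over the no-inhibitor control.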

Coagulation factor X = Coagulation factor X (Homo sapiens, UniProt P00742); test: Inhibition of human coagulation factor 10a assessed as reduction in release of p-nitroaniline after 10 to 120 mins by Michaelis-Menten equation analysis
Sequence of Coagulation factor X (P00742 41-179 limits assumed): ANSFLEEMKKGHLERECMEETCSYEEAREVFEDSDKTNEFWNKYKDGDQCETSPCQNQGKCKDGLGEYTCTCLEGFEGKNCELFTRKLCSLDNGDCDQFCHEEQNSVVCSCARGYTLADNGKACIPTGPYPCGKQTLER
Sequence of Coagulation factor X (P00742 235-488 limits assumed): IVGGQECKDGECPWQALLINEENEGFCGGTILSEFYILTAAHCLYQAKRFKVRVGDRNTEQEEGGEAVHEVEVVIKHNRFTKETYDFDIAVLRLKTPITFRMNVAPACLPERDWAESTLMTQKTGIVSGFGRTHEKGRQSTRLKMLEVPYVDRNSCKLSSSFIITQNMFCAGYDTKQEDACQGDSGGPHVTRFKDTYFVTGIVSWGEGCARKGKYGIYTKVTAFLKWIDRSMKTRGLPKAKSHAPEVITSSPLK
In short: (§1)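 Purified human enzymes with commercial synthetic peptide substrates. IC50 from 4–11 inhibitor concentrations, run in duplicate at a fixed substrate concentration (standard error <20%). Ki = IC50/(1+S/Km), assuming competitive inhibition.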

Coagulation factor IX = Coagulation factor IX (Homo sapiens, UniProt P00740); test: Inhibition of human coagulation factor 9a assessed as reduction in release of p-nitroaniline after 10 to 120 mins by Michaelis-Menten equation analysis
Sequence of Coagulation factor IX (P00740 47-191 limits assumed): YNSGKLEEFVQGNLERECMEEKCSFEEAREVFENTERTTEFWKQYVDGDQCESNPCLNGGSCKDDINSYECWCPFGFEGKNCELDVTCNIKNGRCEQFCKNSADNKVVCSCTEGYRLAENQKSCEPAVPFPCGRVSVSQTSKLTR
Sequence of Coagulation factor IX (P00740 227-461 limits assumed): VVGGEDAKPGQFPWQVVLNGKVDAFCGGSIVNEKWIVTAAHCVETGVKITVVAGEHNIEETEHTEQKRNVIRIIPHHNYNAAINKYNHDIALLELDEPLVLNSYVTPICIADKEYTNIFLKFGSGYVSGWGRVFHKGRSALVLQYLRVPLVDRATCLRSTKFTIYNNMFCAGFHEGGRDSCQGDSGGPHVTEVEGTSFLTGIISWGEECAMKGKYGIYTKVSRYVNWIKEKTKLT
In short: as §1

[1] = molecular target: Urokinase-type plasminogen activator (Homo sapiens, UniProt P00749); test: Inhibition of human urokinase assessed as reduction in release of p-nitroaniline after 10 to 120 mins by Michaelis-Menten equation analysis
In short: as §1

Trypsin = Trypsin (Homo sapiens, UniProt P07477+P07478+P35030); test: Inhibition of human coagulation trypsin assessed as reduction in release of p-nitroaniline after 10 to 120 mins by Michaelis-Menten equation analysis; type: protein assay
In short: as §1

Coagulation factor VII = molecular target: T1, Coagulation factor VII (Homo sapiens, UniProt P08709); test: Inhibition of human coagulation factor 7a assessed as reduction in release of p-nitroaniline after 10 to 120 mins by Michaelis-Menten equation analysis
T1 sequence (P08709 whole entry): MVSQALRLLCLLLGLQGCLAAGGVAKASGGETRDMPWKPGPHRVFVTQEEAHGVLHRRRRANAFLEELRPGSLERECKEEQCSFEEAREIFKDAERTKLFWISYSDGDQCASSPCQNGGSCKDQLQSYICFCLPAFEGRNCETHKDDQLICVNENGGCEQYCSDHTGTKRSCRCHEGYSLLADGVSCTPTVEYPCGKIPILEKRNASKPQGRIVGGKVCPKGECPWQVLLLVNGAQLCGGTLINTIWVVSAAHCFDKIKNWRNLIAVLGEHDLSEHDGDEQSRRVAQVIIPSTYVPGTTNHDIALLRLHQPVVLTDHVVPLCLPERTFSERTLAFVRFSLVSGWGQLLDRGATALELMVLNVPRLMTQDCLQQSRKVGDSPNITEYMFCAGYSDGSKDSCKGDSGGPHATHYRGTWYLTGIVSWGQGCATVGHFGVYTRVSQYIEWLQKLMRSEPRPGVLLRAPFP
In short: as §1

Plasminogen = Plasminogen (Homo sapiens, UniProt P00747); test: Inhibition of human plasmin assessed as reduction in release of p-nitroaniline after 10 to 120 mins by Michaelis-Menten equation analysis
Sequence of Plasminogen (P00747 97-580 limits assumed): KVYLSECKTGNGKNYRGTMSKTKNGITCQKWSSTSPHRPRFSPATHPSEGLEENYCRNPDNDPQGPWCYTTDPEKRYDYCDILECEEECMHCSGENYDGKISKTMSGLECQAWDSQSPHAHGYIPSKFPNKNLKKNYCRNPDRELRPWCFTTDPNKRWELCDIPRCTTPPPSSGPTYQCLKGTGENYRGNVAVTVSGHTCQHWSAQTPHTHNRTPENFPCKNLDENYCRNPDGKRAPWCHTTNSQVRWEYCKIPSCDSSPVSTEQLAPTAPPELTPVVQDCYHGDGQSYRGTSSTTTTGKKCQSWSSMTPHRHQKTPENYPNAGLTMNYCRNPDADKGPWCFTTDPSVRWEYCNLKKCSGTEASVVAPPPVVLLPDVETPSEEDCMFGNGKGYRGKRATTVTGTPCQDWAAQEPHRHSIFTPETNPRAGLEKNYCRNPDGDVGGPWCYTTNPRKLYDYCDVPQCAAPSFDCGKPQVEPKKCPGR
Sequence of Plasminogen (P00747 581-810 limits assumed): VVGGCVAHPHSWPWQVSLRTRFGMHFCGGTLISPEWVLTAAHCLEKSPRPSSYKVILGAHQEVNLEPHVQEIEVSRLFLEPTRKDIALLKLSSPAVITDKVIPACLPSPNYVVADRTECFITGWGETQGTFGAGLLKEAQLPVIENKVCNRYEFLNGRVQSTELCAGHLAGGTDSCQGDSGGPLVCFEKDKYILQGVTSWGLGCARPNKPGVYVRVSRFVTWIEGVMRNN
In short: as §1

[2] = molecular target: Tissue-type plasminogen activator (Homo sapiens, UniProt P00750); test: Inhibition of human TPA assessed as reduction in release of p-nitroaniline after 10 to 120 mins by Michaelis-Menten equation analysis
Sequence of Tissue-type plasminogen activator (P00750 whole entry): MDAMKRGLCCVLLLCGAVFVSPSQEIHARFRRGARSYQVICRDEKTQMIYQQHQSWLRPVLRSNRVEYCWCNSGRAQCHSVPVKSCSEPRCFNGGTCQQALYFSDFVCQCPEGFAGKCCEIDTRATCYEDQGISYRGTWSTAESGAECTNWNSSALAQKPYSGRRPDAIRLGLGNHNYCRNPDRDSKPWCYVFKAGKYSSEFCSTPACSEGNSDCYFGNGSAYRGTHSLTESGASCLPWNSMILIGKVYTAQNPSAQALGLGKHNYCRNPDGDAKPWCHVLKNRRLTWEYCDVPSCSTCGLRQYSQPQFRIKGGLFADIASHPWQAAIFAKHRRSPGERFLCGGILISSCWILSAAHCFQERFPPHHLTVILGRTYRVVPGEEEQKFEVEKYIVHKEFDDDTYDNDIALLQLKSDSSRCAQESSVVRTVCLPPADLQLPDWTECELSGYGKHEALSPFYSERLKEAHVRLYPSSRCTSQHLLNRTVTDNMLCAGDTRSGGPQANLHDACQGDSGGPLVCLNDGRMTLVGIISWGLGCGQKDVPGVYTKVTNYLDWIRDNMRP
In short: as §1

[3] = AUC in beagle dog plasma at 0.28 mg/kg, iv and 0.62 mg/kg, po by LC-MS/MS method; type: ADME, organism-based, Canis lupus familiaris
In short: (§2)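 Dogs dosed iv and po in N-in-1 (cassette) format. The same vehicle was used for both routes: 70% water, 10% ethanol, 10% dimethylacetamide, 10% polypropylene glycol.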

Plasma kallikrein = Plasma kallikrein (Homo sapiens, UniProt P03952); test: Inhibition of human plasma kallikrein assessed as reduction in release of p-nitroaniline after 10 to 120 mins by Michaelis-Menten equation analysis; type: cell-free
Sequence of Plasma kallikrein (P03952 20-390 limits assumed): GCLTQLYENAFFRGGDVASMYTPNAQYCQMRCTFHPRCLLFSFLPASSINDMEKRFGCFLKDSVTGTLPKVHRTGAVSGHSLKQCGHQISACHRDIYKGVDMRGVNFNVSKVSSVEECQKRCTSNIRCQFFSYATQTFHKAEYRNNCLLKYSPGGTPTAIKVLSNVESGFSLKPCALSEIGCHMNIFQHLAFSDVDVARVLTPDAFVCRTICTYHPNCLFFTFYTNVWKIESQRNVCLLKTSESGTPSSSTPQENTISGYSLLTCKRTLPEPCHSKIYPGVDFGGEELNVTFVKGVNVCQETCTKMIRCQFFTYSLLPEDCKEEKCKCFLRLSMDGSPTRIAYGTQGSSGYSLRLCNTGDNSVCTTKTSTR
Sequence of Plasma kallikrein (P03952 391-638 limits assumed): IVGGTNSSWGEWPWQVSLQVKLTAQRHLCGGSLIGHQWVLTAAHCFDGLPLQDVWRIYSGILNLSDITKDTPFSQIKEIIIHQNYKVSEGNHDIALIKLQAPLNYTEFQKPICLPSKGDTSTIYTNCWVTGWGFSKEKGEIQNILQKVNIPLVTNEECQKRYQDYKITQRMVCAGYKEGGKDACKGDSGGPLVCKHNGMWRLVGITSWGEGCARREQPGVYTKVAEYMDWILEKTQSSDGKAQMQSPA
In short: as §1

[4] = Oral bioavailability in beagle dog plasma at 0.62 mg/kg by LC-MS/MS method; type: ADME, organism-based, Canis lupus familiaris
In short: as §2

[5] = Inhibition of human […] chymotrypsin assessed as reduction in release of p-nitroaniline after 10 to 120 mins by Michaelis-Menten equation analysis
[6] = Half life in beagle dog plasma at 0.28 mg/kg, iv and 0.62 mg/kg, po by LC-MS/MS method; type: ADME, organism-based, Canis lupus familiaris
In short: as §2

Prothrombin = Prothrombin (Homo sapiens, UniProt P00734); test: Inhibition of human coagulation thrombin assessed as reduction in release of p-nitroaniline after 10 to 120 mins by Michaelis-Menten equation analysis
In short: as §1

[7] = Clearance in beagle dog plasma at 0.28 mg/kg, iv and 0.62 mg/kg, po administered in cassette format by LC-MS/MS method; type: ADME, organism-based, Canis lupus familiaris
In short: as §2

[8] = molecular target: Vitamin K-dependent protein C (Homo sapiens, UniProt P04070); test: Inhibition of human activated protein C assessed as reduction in release of p-nitroaniline after 10 to 120 mins by Michaelis-Menten equation analysis
Sequence of Vitamin K-dependent protein C (P04070 43-197 limits assumed): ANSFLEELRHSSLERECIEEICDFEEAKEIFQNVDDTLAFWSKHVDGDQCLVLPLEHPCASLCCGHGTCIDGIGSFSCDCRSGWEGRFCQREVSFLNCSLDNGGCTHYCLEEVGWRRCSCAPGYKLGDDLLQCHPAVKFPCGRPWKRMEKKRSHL
Sequence of Vitamin K-dependent protein C (P04070 212-461 limits assumed): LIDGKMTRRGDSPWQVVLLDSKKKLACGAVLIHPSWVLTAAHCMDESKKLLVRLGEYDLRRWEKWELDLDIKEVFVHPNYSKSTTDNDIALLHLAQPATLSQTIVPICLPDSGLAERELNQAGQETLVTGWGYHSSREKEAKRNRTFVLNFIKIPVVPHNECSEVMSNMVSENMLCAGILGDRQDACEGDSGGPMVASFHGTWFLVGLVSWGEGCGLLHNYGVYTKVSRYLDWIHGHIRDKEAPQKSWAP
In short: as §1

[9] = Volume of distribution at steady state in beagle dog plasma at 0.28 mg/kg, iv and 0.62 mg/kg, po by LC-MS/MS method; type: ADME, organism-based, Canis lupus familiaris; details: read-out: Vdss
In short: as §2

Canis familiaris [10] = test: Clearance in beagle dog plasma at 0.27 mg/kg, iv and 0.43 mg/kg, po administered in cassette format by LC-MS/MS method; type: ADME, organism-based, Canis lupus familiaris; details: in vivo
In short: as §2

[11] = Oral bioavailability in beagle dog plasma at 0.43 mg/kg by LC-MS/MS method; type: ADME, organism-based, Canis lupus familiaris
In short: as §2

Canis familiaris [12] = test: Volume of distribution at steady state in beagle dog plasma at 0.27 mg/kg, iv and 0.43 mg/kg, po by LC-MS/MS method; type: ADME, organism-based, Canis lupus familiaris; details: in vivo
In short: as §2

Canis familiaris [13] = test: Half life in beagle dog plasma at 0.27 mg/kg, iv and 0.43 mg/kg, po by LC-MS/MS method; type: ADME, organism-based, Canis lupus familiaris; details: in vivo
In short: as §2

Sequence of Coagulation factor XI (P03951 19-387 limits assumed): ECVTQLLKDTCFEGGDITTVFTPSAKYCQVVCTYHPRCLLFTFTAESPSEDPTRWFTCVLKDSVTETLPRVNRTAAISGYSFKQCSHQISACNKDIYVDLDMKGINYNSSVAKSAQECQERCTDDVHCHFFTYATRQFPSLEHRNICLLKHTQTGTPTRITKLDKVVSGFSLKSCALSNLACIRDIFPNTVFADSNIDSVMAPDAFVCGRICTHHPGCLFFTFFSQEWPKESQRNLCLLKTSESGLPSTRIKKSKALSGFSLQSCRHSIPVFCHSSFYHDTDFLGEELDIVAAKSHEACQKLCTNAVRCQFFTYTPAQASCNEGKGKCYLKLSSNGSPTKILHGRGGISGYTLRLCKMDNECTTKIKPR
Sequence of Coagulation factor XI (P03951 388-625 limits assumed): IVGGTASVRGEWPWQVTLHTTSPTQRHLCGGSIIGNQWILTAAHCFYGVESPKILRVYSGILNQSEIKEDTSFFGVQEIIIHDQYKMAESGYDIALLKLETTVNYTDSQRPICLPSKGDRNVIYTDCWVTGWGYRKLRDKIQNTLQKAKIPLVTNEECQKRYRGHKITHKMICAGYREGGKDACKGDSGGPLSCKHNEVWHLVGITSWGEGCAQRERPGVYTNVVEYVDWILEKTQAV

Row | Compound | Ki (Coagulation factor XI) | EC1.5 (Plasma) | further results
1 | NC[C@H]1CC[C@H](C(=O)N[C@@H](Cc2ccccc2)c2nc(-c3ccc4c(N)n[nH]c4c3)c(Cl)[nH]2)CC1 | – | 0.32 µM | –
2 | NC[C@H]1CC[C@H](C(=O)NC(Cc2ccccc2)c2cc(-c3ccc4c(N)nccc4c3)ccn2)CC1 (mixture of isomers) | 144 nM | – | –
3 | COc1n[nH]c2ccc(-c3ccnc(C(Cc4ccccc4)NC(=O)[C@H]4CC[C@H](CN)CC4)c3)cc12 (mixture of isomers) | 87 nM | >40 µM | –
4 | NC[C@H]1CC[C@H](C(=O)NC(Cc2ccccc2)c2cc(-c3ccc4c(O)n[nH]c4c3)ccn2)CC1 (mixture of isomers) | 97 nM | – | –
5 | NC[C@H]1CC[C@H](C(=O)NC(Cc2ccccc2)c2cc(-c3ccc4[nH]nc(N)c4c3)ccn2)CC1 (mixture of isomers) | 53 nM | 26 µM | –
6 | NC[C@H]1CC[C@H](C(=O)NC(Cc2ccccc2)c2cc(-c3ccc(N)cc3)ccn2)CC1 (mixture of isomers) | 56 nM | 35 µM | –
7 | NC[C@H]1CC[C@H](C(=O)NC(Cc2ccccc2)c2cc(-c3ccc4[nH]ncc4c3)ccn2)CC1 (mixture of isomers) | 61 nM | – | –

Now from value to compound, other results behind:

Row | Ki (Coagulation factor XI) | Compound | EC1.5 (Plasma) | further results
8 | 9.2 nM | NC[C@H]1CC[C@H](C(=O)NC(Cc2ccccc2)c2cc(-c3ccc4c(N)noc4c3)ccn2)CC1 (mixture of isomers) | – | –
9 | 3.8 nM | NC[C@H]1CC[C@H](C(=O)N[C@@H](Cc2ccccc2)c2cc(-c3ccc4c(N)noc4c3)ccn2)CC1 | 0.6 µM | –
10 | 12 nM | COC(=O)Nc1ccc(-c2ccnc(C(Cc3ccccc3)NC(=O)[C@H]3CC[C@H](CN)CC3)c2)cc1 (mixture of isomers) | 3.7 µM | –
11 | 5.3 nM | NC[C@H]1CC[C@H](C(=O)NC(Cc2ccccc2)c2cc(-c3ccc(N)c(C(=O)O)c3)ccn2)CC1 (mixture of isomers) | 0.8 µM | –
12 | 6.3 nM | COC(=O)Nc1ccc(-c2ccnc([C@H](Cc3ccccc3)NC(=O)[C@H]3CC[C@H](CN)CC3)c2)cc1 | 2.6 µM | Ki (Coagulation factor X): > 9000 nM; Ki (Coagulation factor IX): > 34900 nM; Ki [1]: > 14100 nM; Ki (Trypsin): 101 nM; Ki (Coagulation factor VII): > 12200 nM; Ki (Plasminogen): > 22100 nM; Ki [2]: > 21900 nM; AUC [3]: 0.194 µM·h; Ki (Plasma kallikrein): 42 nM; bioavailability [4]: 63%; Ki [5]: > 20800 nM; half-life [6]: 2.7 h; Ki (Prothrombin): > 12600 nM; clearance [7]: 0.9 mL/min/kg; Ki [8]: > 30200 nM; Vd [9]: 10 L/kg
13 | 7.2 nM | NC[C@H]1CC[C@H](C(=O)N[C@@H](Cc2ccccc2)c2cc(-c3ccc4c(N)n[nH]c4c3)ccn2)CC1 | 0.5 µM | clearance (Canis familiaris [10]): 50 mL/min/kg; bioavailability [11]: 0%; Ki [5]: > 20800 nM; Vdss (Canis familiaris [12]): 3.4 L/kg; t1/2 (Canis familiaris [13]): 1.2 h
14 | 7.9 nM | COC(=O)Nc1ccc(-c2cc([C@H](Cc3ccccc3)NC(=O)[C@H]3CC[C@H](CN)CC3)ccn2)cc1 | 0.9 µM | –
